test system: T47D; assay: Antiproliferative activity against human T47D cells after 120 hrs by SRB assay; assay type: functional

Row | Structure (SMILES) | GI50 [nM]
1 | COc1ccc(-c2ccc3c(N4CCOCC4)nc(N4C[C@@H](C)O[C@@H](C)C4)nc3n2)cc1CO [Ku-0063794] | 350

biological target: Serine/threonine-protein kinase ATR (Homo sapiens, UniProt Q13535); assay: Inhibition of ATR

Row | Structure (SMILES) | IC50 [nM]
2 | COc1ccc(-c2ccc3c(N4CCOCC4)nc(N4C[C@@H](C)O[C@@H](C)C4)nc3n2)cc1CO [Ku-0063794] | > 10000

biological target: DNA-dependent protein kinase catalytic subunit (Homo sapiens, UniProt P78527); assay: Inhibition of DNA-PK
Sequence (P78527 whole entry): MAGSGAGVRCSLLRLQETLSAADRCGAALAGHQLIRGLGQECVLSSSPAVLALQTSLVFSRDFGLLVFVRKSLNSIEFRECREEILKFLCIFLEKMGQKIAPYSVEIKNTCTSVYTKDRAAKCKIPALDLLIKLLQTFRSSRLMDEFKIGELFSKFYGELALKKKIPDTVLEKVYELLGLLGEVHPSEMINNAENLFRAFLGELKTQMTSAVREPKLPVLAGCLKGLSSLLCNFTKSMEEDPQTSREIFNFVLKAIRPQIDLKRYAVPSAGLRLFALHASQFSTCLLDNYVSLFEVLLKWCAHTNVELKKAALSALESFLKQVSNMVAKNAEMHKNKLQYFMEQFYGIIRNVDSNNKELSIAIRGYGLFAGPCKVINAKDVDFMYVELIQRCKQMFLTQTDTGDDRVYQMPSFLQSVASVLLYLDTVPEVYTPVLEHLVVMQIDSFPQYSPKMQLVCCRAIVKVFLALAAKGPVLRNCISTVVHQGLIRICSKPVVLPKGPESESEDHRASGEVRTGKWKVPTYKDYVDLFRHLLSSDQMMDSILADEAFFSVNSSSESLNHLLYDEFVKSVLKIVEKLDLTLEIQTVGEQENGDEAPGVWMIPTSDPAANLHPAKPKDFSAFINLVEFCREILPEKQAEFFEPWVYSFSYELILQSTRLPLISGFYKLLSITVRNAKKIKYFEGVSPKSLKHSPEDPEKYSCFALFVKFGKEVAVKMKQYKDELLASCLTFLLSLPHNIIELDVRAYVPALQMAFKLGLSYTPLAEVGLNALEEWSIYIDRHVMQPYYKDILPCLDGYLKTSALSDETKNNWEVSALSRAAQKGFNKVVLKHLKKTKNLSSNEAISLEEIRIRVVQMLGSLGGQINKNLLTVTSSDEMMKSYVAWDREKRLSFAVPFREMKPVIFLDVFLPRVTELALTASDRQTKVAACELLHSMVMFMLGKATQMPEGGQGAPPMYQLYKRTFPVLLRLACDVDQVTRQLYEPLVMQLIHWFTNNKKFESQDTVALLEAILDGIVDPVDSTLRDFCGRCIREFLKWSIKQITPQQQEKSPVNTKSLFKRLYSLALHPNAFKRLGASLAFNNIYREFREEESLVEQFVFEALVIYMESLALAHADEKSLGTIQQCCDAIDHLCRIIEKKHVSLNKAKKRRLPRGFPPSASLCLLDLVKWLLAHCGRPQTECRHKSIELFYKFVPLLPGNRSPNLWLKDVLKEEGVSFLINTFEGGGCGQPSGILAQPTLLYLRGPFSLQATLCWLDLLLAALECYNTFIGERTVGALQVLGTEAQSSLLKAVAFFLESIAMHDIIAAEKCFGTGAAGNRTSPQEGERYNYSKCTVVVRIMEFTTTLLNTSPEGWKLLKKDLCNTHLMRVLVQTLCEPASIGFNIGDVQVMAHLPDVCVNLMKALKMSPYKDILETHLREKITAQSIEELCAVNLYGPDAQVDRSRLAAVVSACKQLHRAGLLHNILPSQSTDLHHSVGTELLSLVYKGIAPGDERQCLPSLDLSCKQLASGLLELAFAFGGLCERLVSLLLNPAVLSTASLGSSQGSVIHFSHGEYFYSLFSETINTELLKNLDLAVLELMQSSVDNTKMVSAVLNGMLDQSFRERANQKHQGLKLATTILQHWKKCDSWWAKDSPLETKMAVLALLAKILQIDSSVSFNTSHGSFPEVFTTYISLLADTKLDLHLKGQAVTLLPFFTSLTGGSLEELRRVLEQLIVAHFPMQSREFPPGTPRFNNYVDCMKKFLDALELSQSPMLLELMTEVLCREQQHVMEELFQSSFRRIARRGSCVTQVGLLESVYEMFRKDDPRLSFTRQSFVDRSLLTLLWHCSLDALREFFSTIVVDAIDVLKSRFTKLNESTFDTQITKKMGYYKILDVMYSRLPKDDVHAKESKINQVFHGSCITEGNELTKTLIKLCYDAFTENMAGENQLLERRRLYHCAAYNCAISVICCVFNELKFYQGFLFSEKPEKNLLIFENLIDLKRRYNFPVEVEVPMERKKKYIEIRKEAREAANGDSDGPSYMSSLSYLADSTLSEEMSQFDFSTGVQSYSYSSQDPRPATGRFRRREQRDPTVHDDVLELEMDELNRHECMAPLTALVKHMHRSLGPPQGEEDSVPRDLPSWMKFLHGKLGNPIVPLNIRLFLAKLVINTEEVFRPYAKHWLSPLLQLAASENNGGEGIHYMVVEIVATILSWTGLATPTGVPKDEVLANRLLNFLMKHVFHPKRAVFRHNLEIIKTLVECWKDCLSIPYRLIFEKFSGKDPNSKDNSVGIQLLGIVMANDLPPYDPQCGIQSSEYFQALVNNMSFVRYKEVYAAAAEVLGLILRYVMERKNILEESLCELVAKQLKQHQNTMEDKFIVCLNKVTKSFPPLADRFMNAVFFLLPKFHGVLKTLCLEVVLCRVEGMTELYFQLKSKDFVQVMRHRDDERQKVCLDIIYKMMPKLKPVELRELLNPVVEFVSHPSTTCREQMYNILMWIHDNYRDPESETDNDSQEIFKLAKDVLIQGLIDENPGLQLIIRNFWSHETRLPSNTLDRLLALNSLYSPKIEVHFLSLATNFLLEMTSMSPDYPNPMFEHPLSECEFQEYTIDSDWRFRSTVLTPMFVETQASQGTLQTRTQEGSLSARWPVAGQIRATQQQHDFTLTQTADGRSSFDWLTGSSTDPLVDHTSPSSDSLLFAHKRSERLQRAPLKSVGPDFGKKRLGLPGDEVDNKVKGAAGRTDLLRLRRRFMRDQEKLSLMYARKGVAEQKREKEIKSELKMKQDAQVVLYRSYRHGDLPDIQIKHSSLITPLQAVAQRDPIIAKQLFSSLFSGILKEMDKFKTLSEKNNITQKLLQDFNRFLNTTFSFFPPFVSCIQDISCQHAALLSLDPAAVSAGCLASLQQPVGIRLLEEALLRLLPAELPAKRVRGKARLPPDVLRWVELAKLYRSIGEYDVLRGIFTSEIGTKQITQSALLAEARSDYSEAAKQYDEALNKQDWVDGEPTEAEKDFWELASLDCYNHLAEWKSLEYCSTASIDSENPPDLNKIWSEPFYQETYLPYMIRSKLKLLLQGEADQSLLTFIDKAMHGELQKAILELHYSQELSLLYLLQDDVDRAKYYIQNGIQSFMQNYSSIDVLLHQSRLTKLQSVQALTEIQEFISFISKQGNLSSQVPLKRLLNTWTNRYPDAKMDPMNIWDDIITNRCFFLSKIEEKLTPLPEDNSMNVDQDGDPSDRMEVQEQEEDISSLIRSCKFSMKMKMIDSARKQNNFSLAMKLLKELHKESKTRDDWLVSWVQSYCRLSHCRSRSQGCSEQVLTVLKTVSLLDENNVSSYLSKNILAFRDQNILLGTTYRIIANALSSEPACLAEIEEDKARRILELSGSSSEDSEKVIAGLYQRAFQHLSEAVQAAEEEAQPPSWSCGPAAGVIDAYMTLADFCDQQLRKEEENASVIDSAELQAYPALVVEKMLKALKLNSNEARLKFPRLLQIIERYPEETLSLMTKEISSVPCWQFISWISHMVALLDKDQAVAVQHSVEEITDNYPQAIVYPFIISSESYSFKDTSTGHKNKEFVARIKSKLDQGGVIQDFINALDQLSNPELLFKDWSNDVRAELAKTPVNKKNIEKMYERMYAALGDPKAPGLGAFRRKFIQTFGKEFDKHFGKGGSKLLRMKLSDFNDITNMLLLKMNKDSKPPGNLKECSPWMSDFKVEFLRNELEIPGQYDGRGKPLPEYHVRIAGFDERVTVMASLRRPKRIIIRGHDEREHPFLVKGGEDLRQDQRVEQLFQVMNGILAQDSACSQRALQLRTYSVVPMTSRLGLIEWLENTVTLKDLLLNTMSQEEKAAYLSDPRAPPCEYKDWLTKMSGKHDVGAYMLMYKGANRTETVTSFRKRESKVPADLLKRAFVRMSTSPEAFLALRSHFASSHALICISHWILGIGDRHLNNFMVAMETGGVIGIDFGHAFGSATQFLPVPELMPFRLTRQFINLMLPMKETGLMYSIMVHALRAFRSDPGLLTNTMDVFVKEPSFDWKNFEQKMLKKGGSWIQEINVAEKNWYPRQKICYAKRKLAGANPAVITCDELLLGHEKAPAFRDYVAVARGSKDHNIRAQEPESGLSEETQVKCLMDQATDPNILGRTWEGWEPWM

Row | Structure (SMILES) | IC50 [nM]
3 | COc1ccc(-c2ccc3c(N4CCOCC4)nc(N4C[C@@H](C)O[C@@H](C)C4)nc3n2)cc1CO [Ku-0063794] | > 10000

biological target: Serine/threonine-protein kinase mTOR (Homo sapiens) (UniProt P42345); assay: Inhibition of mTOR in human HeLa cells using 4E-BP1 substrate at 10 uM by ELISA; assay type: cell-based

Row | Structure (SMILES) | inhibition [%]
4 | C[C@H]1CCCCN1c1nc(N2CCCCC2)c2cccnc2n1 | < 30
5 | c1cnc2nc(N3CCOCC3)nc(N3CCOCC3)c2c1 | < 30
6 | CC1CCCCN1c1nc(N2CCOCC2)c2ccncc2n1 (stereo not drawn) | < 30
7 | CC1CCCCN1c1nc(N2CCOCC2)c2ccccc2n1 (stereo not drawn) | < 30
8 | CC1CCCCN1c1nc(N2CCOCC2)c2ncccc2n1 (stereo not drawn) | < 30

test system: not listed separately; assay: Inhibition of mTOR in human HeLa cells using 4E-BP1 substrate by ELISA; assay type: cell-based
Summary of the method: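 Full-length mTOR immunoprecipitated from HeLa cytoplasmic extract; recombinant 4E-BP1 protein as substrate; ATP at 50 µM; phosphorylated product detected by ELISA. Values are the mean of at least 3 determinations, with variability around the mean <50%.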

Row | Structure (SMILES) | IC50 [nM]
9 | C[C@@H]1CN(c2nc(N3CCOCC3)c3ccc(-c4ccc(O)cc4)nc3n2)C[C@H](C)O1 | 39
10 | C[C@@H]1CN(c2nc(N3CCOCC3)c3ccc(-c4ccsc4)nc3n2)C[C@H](C)O1 | 33
11 | COc1cccc(-c2ccc3c(N4CCOCC4)nc(N4C[C@@H](C)O[C@@H](C)C4)nc3n2)c1 | 490
12 | C[C@@H]1CN(c2nc(N3CCOCC3)c3ccc(-c4ccncc4)nc3n2)C[C@H](C)O1 | 220
13 | COc1ccc(-c2ccc3c(N4CCOCC4)nc(N4C[C@@H](C)O[C@@H](C)C4)nc3n2)cc1CO [Ku-0063794] | 16
14 | C[C@@H]1CN(c2nc(N3CCOCC3)c3ccc(-c4ccccc4)nc3n2)C[C@H](C)O1 | 62
15 | C[C@H]1CCCCN1c1nc(N2CCCOCC2)c2cccnc2n1 | 4800
16 | CC1CCCN(c2nc(N3CCOCC3)c3cccnc3n2)C1 (stereo not drawn) | 3000
17 | C[C@@H]1CN(c2nc(N3CCOCC3)c3ccc(Nc4ccncc4)nc3n2)C[C@H](C)O1 | 87
18 | C[C@@H]1CN(c2nc(N3CCOCC3)c3ccc(-c4cccc(O)c4)nc3n2)C[C@H](C)O1 | 53
19 | C[C@@H]1CN(c2nc(N3CCOCC3)c3ccc(-c4ccoc4)nc3n2)C[C@H](C)O1 | 120
20 | C[C@H]1CCCCN1c1nc(N2CCOCC2)c2cccnc2n1 | 690
21 | C[C@H]1COCCN1c1nc(N2CCOCC2)c2cccnc2n1 | 1800
22 | C[C@@H]1CN(c2nc(N3CCOCC3)c3ccc(Nc4ccccc4)nc3n2)C[C@H](C)O1 | 120
23 | C[C@@H]1CN(c2nc(N3CCOCC3)c3ccc(-c4cccc(CO)c4)nc3n2)C[C@H](C)O1 | 93
24 | C[C@@H]1CN(c2nc(N3CCOCC3)c3cccnc3n2)C[C@H](C)O1 | 1300
25 | CC1CCCCN1c1nc(N2CCOCC2)c2cccnc2n1 (racemic) | 1000
26 | COc1ccc(-c2ccc3c(N4CCOCC4)nc(N4C[C@@H](C)O[C@@H](C)C4)nc3n2)cc1 | 45
27 | C[C@@H]1CN(c2nc(N3CCOCC3)c3ccc(-c4ccc(O)c(CO)c4)nc3n2)C[C@H](C)O1 | 37
28 | C[C@@H]1CCCCN1c1nc(N2CCOCC2)c2cccnc2n1 | 1200
